Source: ChEMBL document CHEMBL1150393, “Evaluation of radiolabeled (hetero)aromatic analogues of N-(2-diethylaminoethyl)-4-iodobenzamide for imaging and targeted radionuclide therapy of melanoma” (J Med Chem, 2008)

Key:
[1] = system: Spleen; assay: Biodistribution in spleen of C57BL/6 mouse bearing mouse B16-F0 cells at 0.74 to 0.92 MBq, iv after 3 hrs; assay type: ADME, organism-based; details: in vivo
Summary of the method: (§1)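 [¹²⁵I]-labelled compound given iv by tail vein (0.1 µmol per mouse) to male C57BL6 mice bearing s.c. B16-F0 flank tumours (5 × 10⁵ cells in PBS). Two mice per time point were killed by CO₂, frozen in liquid nitrogen and cut into 40 µm cryosections, eight slices per mouse. Slice radioactivity was read on a multiwire proportional counter, converted to kBq/g and reported as %ID/g.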

[2] = system: Blood; assay: Biodistribution in blood of C57BL/6 mouse bearing mouse B16-F0 cells at 0.74 to 0.92 MBq, iv after 6 hrs; assay type: ADME, organism-based; details: in vivo
Summary of the method: (§2)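 Male C57BL6 mice with s.c. left-flank B16-F0 melanoma (5 × 10⁵ cells in PBS). Two mice per time point frozen in liquid nitrogen after CO₂ sacrifice. Eight 40 µm whole-body cryosections per mouse read by multiwire proportional counter. cpm/mm² converted to kBq/g and expressed as %ID/g.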

[3] = Ratio of drug level in tumor to liver of C57BL/6 mouse bearing mouse B16-F0 cells at 0.74 to 0.92 MBq, iv after 24 hrs; assay type: ADME, organism-based; details: in vivo
Summary of the method: (§3)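 Tumour and organ radioactive concentrations came from whole-body cryosection counting (40 µm slices, eight per mouse, two mice per time) after tail-vein injection of the [¹²⁵I]-labelled compound (0.1 µmol) into male C57BL6 mice bearing s.c. B16-F0 melanoma. Each value is the ratio of the tumour concentration to the organ concentration.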

[4] = system: Lung; assay: Biodistribution in lung of C57BL/6 mouse bearing mouse B16-F0 cells at 0.74 to 0.92 MBq, iv after 1 hr; assay type: ADME, organism-based; details: in vivo; summary of the method: as §2
[5] = Drug excretion in mouse B16-F0 cells bearing C57BL/6 mouse urine at 0.74 to 0.92 MBq, iv after 72 hrs; assay type: ADME, organism-based; details: in vivo
Summary of the method: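 Urine was collected from two B16-F0 tumour-bearing C57BL6 mice for up to 72 h after iv tail-vein injection of the [¹²⁵I]-labelled compound (0.1 µmol). Samples were counted to give cumulative urinary excretion as %ID.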

[6] = system: Spleen; assay: Biodistribution in spleen of C57BL/6 mouse bearing mouse B16-F0 cells at 0.74 to 0.92 MBq, iv after 1 hr; assay type: ADME, organism-based; details: in vivo; summary of the method: as §1
[7] = Ratio of drug level in tumor to liver of C57BL/6 mouse bearing mouse B16-F0 cells at 0.74 to 0.92 MBq, iv after 1 hr; assay type: ADME, organism-based; details: in vivo; summary of the method: as §3
[8] = Ratio of drug level in tumor to lung of C57BL/6 mouse bearing mouse B16-F0 cells at 0.74 to 0.92 MBq, iv after 3 hrs; assay type: ADME, organism-based; details: in vivo; summary of the method: as §3
[9] = system: Kidney; assay: Biodistribution in kidney of C57BL/6 mouse bearing mouse B16-F0 cells at 0.74 to 0.92 MBq, iv after 6 hrs; assay type: ADME, organism-based; details: in vivo; summary of the method: as §2
[10] = Biodistribution in intestinal content of C57BL/6 mouse bearing mouse B16-F0 cells at 0.74 to 0.92 MBq, iv after 1 hr; assay type: ADME, organism-based; details: in vivo; summary of the method: as §2
[11] = system: Muscle tissue; assay: Biodistribution in muscle of C57BL/6 mouse bearing mouse B16-F0 cells at 0.74 to 0.92 MBq, iv after 1 hr; assay type: ADME, organism-based; details: in vivo; summary of the method: as §2
[12] = Biodistribution in uvea of C57BL/6 mouse bearing mouse B16-F0 cells at 0.74 to 0.92 MBq, iv after 24 hrs; assay type: ADME, organism-based, Uveal tract; details: in vivo; summary of the method: as §1
[13] = system: Kidney; assay: Biodistribution in kidney of C57BL/6 mouse bearing mouse B16-F0 cells at 0.74 to 0.92 MBq, iv after 3 hrs; assay type: ADME, organism-based; details: in vivo; summary of the method: as §2
[14] = Biodistribution in Stomach content of C57BL/6 mouse bearing mouse B16-F0 cells at 0.74 to 0.92 MBq, iv after 3 hrs; assay type: ADME, organism-based; details: in vivo; summary of the method: as §2
[15] = system: Brain; assay: Biodistribution in brain of C57BL/6 mouse bearing mouse B16-F0 cells at 0.74 to 0.92 MBq, iv after 3 hrs; assay type: ADME, organism-based; details: in vivo; summary of the method: as §2
[16] = system: Muscle tissue; assay: Biodistribution in muscle of C57BL/6 mouse bearing mouse B16-F0 cells at 0.74 to 0.92 MBq, iv after 3 hrs; assay type: ADME, organism-based; details: in vivo; summary of the method: as §2
[17] = Biodistribution in tumor of C57BL/6 mouse bearing mouse B16-F0 cells at 0.74 to 0.92 MBq, iv after 6 hrs; assay type: ADME, organism-based, Neoplasm; details: in vivo; summary of the method: as §1
[18] = Ratio of drug level in tumor to liver of C57BL/6 mouse bearing mouse B16-F0 cells at 0.74 to 0.92 MBq, iv after 3 hrs; assay type: ADME, organism-based; details: in vivo; summary of the method: as §3
[19] = system: Liver; assay: Biodistribution in liver of C57BL/6 mouse bearing mouse B16-F0 cells at 0.74 to 0.92 MBq, iv after 1 hr; assay type: ADME, organism-based; details: in vivo; summary of the method: as §2
[20] = system: Liver; assay: Biodistribution in liver of C57BL/6 mouse bearing mouse B16-F0 cells at 0.74 to 0.92 MBq, iv after 24 hrs; assay type: ADME, organism-based; details: in vivo; summary of the method: as §2
[21] = system: Thyroid gland; assay: Biodistribution in thyroid of C57BL/6 mouse bearing mouse B16-F0 cells at 0.74 to 0.92 MBq, iv after 24 hrs; assay type: ADME, organism-based; details: in vivo; summary of the method: as §1
[22] = Biodistribution in Stomach content of C57BL/6 mouse bearing mouse B16-F0 cells at 0.74 to 0.92 MBq, iv after 1 hr; assay type: ADME, organism-based; details: in vivo; summary of the method: as §2
[23] = Ratio of drug level in tumor to brain of C57BL/6 mouse bearing mouse B16-F0 cells at 0.74 to 0.92 MBq, iv after 1 hr; assay type: ADME, organism-based; details: in vivo; summary of the method: as §3
[24] = Biodistribution in tumor of C57BL/6 mouse bearing mouse B16-F0 cells at 0.74 to 0.92 MBq, iv after 24 hrs; assay type: ADME, organism-based, Neoplasm; details: in vivo; summary of the method: as §1
[25] = system: Liver; assay: Biodistribution in liver of C57BL/6 mouse bearing mouse B16-F0 cells at 0.74 to 0.92 MBq, iv after 3 hrs; assay type: ADME, organism-based; details: in vivo; summary of the method: as §2
[26] = Ratio of drug level in tumor to lung of C57BL/6 mouse bearing mouse B16-F0 cells at 0.74 to 0.92 MBq, iv after 1 hr; assay type: ADME, organism-based; details: in vivo; summary of the method: as §3
[27] = Biodistribution in Stomach content of C57BL/6 mouse bearing mouse B16-F0 cells at 0.74 to 0.92 MBq, iv after 6 hrs; assay type: ADME, organism-based; details: in vivo; summary of the method: as §2
[28] = Biodistribution in tumor of C57BL/6 mouse bearing mouse B16-F0 cells at 0.74 to 0.92 MBq, iv after 72 hrs; assay type: ADME, organism-based, Neoplasm; details: in vivo; summary of the method: as §1
[29] = system: Brain; assay: Biodistribution in brain of C57BL/6 mouse bearing mouse B16-F0 cells at 0.74 to 0.92 MBq, iv after 1 hr; assay type: ADME, organism-based; details: in vivo; summary of the method: as §2
[30] = system: Pancreas; assay: Biodistribution in pancreas of C57BL/6 mouse bearing mouse B16-F0 cells at 0.74 to 0.92 MBq, iv after 1 hr; assay type: ADME, organism-based; details: in vivo; summary of the method: as §2
[31] = Biodistribution in tumor of C57BL/6 mouse bearing mouse B16-F0 cells at 0.74 to 0.92 MBq, iv after 3 hrs; assay type: ADME, organism-based, Neoplasm; details: in vivo; summary of the method: as §1
[32] = Biodistribution in uvea of C57BL/6 mouse bearing mouse B16-F0 cells at 0.74 to 0.92 MBq, iv after 6 hrs; assay type: ADME, organism-based, Uveal tract; details: in vivo; summary of the method: as §1
[33] = system: Liver; assay: Biodistribution in liver of C57BL/6 mouse bearing mouse B16-F0 cells at 0.74 to 0.92 MBq, iv after 6 hrs; assay type: ADME, organism-based; details: in vivo; summary of the method: as §2
[34] = Partition coefficient, log P in phosphate buffer solution at pH 7.4; assay type: physicochemical
Summary of the method: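 Shake-flask partition: 50 µM [¹²⁵I]-labelled compound in phosphate buffer pH 7.4 was mixed with 2 mL n-octanol. Each phase was γ-counted, P was taken as the octanol/buffer activity ratio, and log P was reported.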

Row | Drug uptake [1] [% ID/g] | Drug uptake [2] [% ID/g] | Ratio [3] | Drug uptake [4] [% ID/g] | Activity [5] [%] | Drug uptake [6] [% ID/g] | Ratio [7] | Ratio [8] | Drug uptake [9] [% ID/g] | Drug uptake [10] [% ID/g] | Drug uptake [11] [% ID/g] | Drug uptake [12] [% ID/g] | Drug uptake [13] [% ID/g] | Drug uptake [14] [% ID/g] | Drug uptake [15] [% ID/g] | Drug uptake [16] [% ID/g] | Drug uptake [17] [% ID/g] | Ratio [18] | Drug uptake [19] [% ID/g] | Drug uptake [20] [% ID/g] | SMILES | other results
1 | 4.69 | 3.09 | 14.54 | 7.83 | 70.2 | 14.21 | 1.29 | 4.87 | 7.69 | 15.22 | 2.04 | 32.44 | 9.3 | 20.33 | 1.03 | 0.86 | 40.7 | 3.12 | 13.18 | 1.49 | CCN(CC)CCNC(=O)c1cnc2cc([125I])ccc2n1.Cl.Cl | Drug uptake [21]: 94.22 % ID/g; Drug uptake [22]: 24.33 % ID/g; Ratio [23]: 7.26; Drug uptake [24]: 21.7 % ID/g; Drug uptake [25]: 8.87 % ID/g; Ratio [26]: 2.17; Drug uptake [27]: 21.09 % ID/g; Drug uptake [28]: 12.5 % ID/g; Drug uptake [29]: 2.34 % ID/g; Drug uptake [30]: 7.6 % ID/g; Drug uptake [31]: 27.7 % ID/g; Drug uptake [32]: 32.3 % ID/g; Drug uptake [33]: 7.53 % ID/g; logD [34]: 1.12
2 | 10.63 | 5.91 | 5.39 | 9.41 | 80.7 | 11.56 | 1.8 | 4.54 | 7.6 | 15.78 | 1.79 | 22.27 | 12.59 | 34.72 | 0.83 | 1.14 | 17.2 | 2.85 | 10.92 | 2.25 | CCN(CC)CCNC(=O)c1ccc2cc([125I])ccc2n1.Cl.Cl | Drug uptake [22]: 48.03 % ID/g; Ratio [23]: 10.02; Drug uptake [24]: 12.1 % ID/g; Drug uptake [25]: 8.89 % ID/g; Ratio [26]: 2.09; Drug uptake [27]: 65.36 % ID/g; Drug uptake [28]: 5.9 % ID/g; Drug uptake [29]: 1.96 % ID/g; Drug uptake [30]: 9.8 % ID/g; Drug uptake [31]: 25.4 % ID/g; Drug uptake [32]: 36.62 % ID/g; Drug uptake [33]: 7.11 % ID/g; logD [34]: 1.87
